Data set [1] deals with Plasmodium falciparum. Description: Antimalarial activity against chloroquine-sensitive Plasmodium falciparum D6 infected in human O positive red blood cells assessed as inhibition of [3H]-hypoxanthine uptake after 48 hrs. It counts as functional, organism-based. The method in brief:
(§1)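 Synchronised ring-stage parasites (sorbitol selection) kept in RPMI-1640 with HEPES, glucose, hypoxanthine, gentamycin, 10% human plasma and 4% O+ RBCs under 5% O2/5% CO2/90% N2 at 37 °C. Assay at 2% hematocrit and 1% parasitemia in hypoxanthine-free medium. DMSO stocks of 20-25 mg/mL, ten 2-fold dilutions in triplicate, 48 h. [3H]-hypoxanthine (0.2 µCi) added at 24 h. IC50 taken against compound-free controls.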

The subject of data set [2] is HEK293. Description: Cytotoxicity against human HEK293 cells after 72 hrs by alamar blue assay. The format is cell-based. To be noted: HEK293, 72 h. The method in brief:
(§2)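 HEK-293 and HepG2 cells grown in RPMI 1640 with 10% FBS and L-glutamine at 37 °C. Seeded at 5 × 10^3 cells/well and left 24 h before drug addition. Compounds tested from 312 to 0.6 µg/mL, artesunate and chloroquine from 120 µM to 60 nM, in triplicate for 72 h. DMSO vehicle and cell-free background wells as controls. 10% Alamar Blue added for 2 h, fluorescence read at ex 530/em 595 nm. IC50 from at least two independent experiments, mean ± SD.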

In data set [3] the test system is HepG2. Nature of the data set: Cytotoxicity against human HepG2 cells after 72 hrs by alamar blue assay. Particulars: HepG2, 72 h. The format is cell-based. The method in brief:
as §2

A short description of data set [4]: Selectivity index, ratio of IC50 for human HepG2 cells to IC50 for Plasmodium falciparum 3D7.
Data set [5] in a line: Selectivity index, ratio of IC50 for human HEK293 cells to IC50 for Plasmodium falciparum 3D7.
In data set [6] the test system is Plasmodium berghei. Description: Antimalarial activity against Plasmodium berghei infected in mouse assessed as reduction of parasite infection at 1 mg/kg, sc qd for 4 days relative to control. The format is functional. Also on record: scale not given: the % may be the effect or the level left. Particulars: route subcutaneous.
Data set [7] concerns Plasmodium berghei. Nature of the data set: Antimalarial activity against Plasmodium berghei infected in mouse assessed as reduction of parasite infection at 2 mg/kg, sc qd for 4 days relative to control. It counts as functional. Also on record: scale not given: the % may be the effect or the level left. To be noted: route subcutaneous.
Data set [8] relates to Plasmodium falciparum. Nature of the data set: Antimalarial activity against chloroquine-sensitive Plasmodium falciparum 3D7 infected in human O positive red blood cells assessed as inhibition of [3H]-hypoxanthine uptake after 48 hrs. It counts as functional, organism-based. The method in brief:
as §1

Data set [9] has as its system Plasmodium falciparum. Nature of the data set: Antimalarial activity against chloroquine, pyrimethamine, and mefloquine-resistant Plasmodium falciparum Dd2 infected in human O positive red blood cells assessed as inhibition of [3H]-hypoxanthine uptake after 48 hrs. It counts as functional, organism-based. The method in brief:
as §1

Data set [10] has as its system Plasmodium falciparum. Nature of the data set: Antimalarial activity against chloroquine and pyrimethamine-resistant Plasmodium falciparum K1 infected in human O positive red blood cells assessed as inhibition of [3H]-hypoxanthine uptake after 48 hrs. The format is functional, organism-based. The method in brief:
as §1

Data set [11] relates to Plasmodium falciparum. Nature of the data set: Antimalarial activity against multidrug-resistant Plasmodium falciparum TM90-C2B infected in human O positive red blood cells assessed as inhibition of [3H]-hypoxanthine uptake after 48 hrs. It counts as functional, organism-based. The method in brief: as §1
Data set [12] concerns Plasmodium falciparum. Description: Antimalarial activity against multidrug-resistant Plasmodium falciparum TM93-C1088 infected in human O positive red blood cells assessed as inhibition of [3H]-hypoxanthine uptake after 48 hrs. The format is functional, organism-based. The method in brief: as §1
The subject of data set [13] is Mus musculus. Description: Toxicity in mouse assessed as physical stress at 32 mg/kg, sc qd for 4 days. It counts as organism-based. To be noted: in vivo, 96 h. Also on record: dose 32 mg/kg, route subcutaneous. The method in brief: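 Tolerability in healthy mice: subcutaneous dosing for 4 days. Mice watched for physical stress, namely ruffled coat, extreme pallor, weight loss, shaking and reduced mobility.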

Data set [14] deals with Plasmodium berghei. Nature of the data set: Antimalarial activity against Plasmodium berghei infected in mouse assessed as reduction of parasite infection at 32 mg/kg, sc qd for 4 days relative to control. It counts as functional. Also noted: scale not given: the % may be the effect or the level left. Particulars: route subcutaneous.
Data set [15] deals with Plasmodium berghei. Nature of the data set: Antimalarial activity against Plasmodium berghei infected in mouse assessed as reduction of parasite infection at 32 mg/kg, sc bid for 4 days relative to control. The format is functional. Also on record: scale not given: the % may be the effect or the level left. To be noted: route subcutaneous. The method in brief: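 Peters 4-day suppressive test in female mice (n = 6) inoculated intraperitoneally with 20 × 10^6 P. berghei ANKA-infected erythrocytes. Test articles dissolved in Tween 80/ethanol (7:3, v/v), diluted 10-fold in distilled water, and given subcutaneously from D0 (about 2 and 6 h post-inoculation) over 4 days. Chloroquine prepared in water. Giemsa-stained thin smears on D+1 to D+4. Microscopic % infected erythrocytes, suppression at D+4 versus vehicle control.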

SMILES strings stand for the structures.

The term IC50 denotes the concentration that gives 50% inhibition.

Turning to `C[C@H]1O[C@H](OC[C@H]2O[C@@H](Oc3cc(O)c4c(=O)c(O)c(-c5ccc(O)c(O)c5)oc4c3)[C@H](O)[C@@H](O)[C@H]2O)[C@@H](O)[C@@H](O)[C@@H]1O` (stereo in doubt), the IC50 in data set [1] is over 500 µM.

Take `C[C@H]1[C@H](OC(=O)CCC(=O)O)O[C@@H]2O[C@@]3(C)CC[C@H]4[C@H](C)CC[C@@H]1[C@@]24OO3` [ARTESUNATE]: the IC50 in [2] amounted to 2.9 µM; in [3], 12.7 µM. In addition, the SI was found to be 374 in data set [4] and 150 in [5].

Regarding `CCN(CC)CCCC(C)Nc1ccnc2cc(Cl)ccc12` (stereo not given) [CHLOROQUINE], the results for the IC50 in data set [2] and in data set [3] were 12 µM and 8.3 µM, respectively. Besides, the Activity in data set [6] is reported as 58%; in data set [7], 97%. Also, the SI in data set [4] was 415; in [5] it was 600.

On to `O=C1C=CC(O)(/C=C/C(=O)OC[C@H]2O[C@@H](Oc3ccc(O)cc3)[C@H](O)[C@@H](O)[C@@H]2O)C=C1` [ROBUSTASIDE D], for which the IC50 in [1] worked out at 5.1 µM; in data set [8], 5.5 µM; in data set [9] it was 3 µM; in data set [10] it was 3 µM; in [11] it was 5.3 µM; in data set [12] it was 4.1 µM. Besides, the IC50 was 195 µM in [2] and 221 µM in [3]. In addition, the Activity entry was “Non-toxic” in data set [13], 21% in data set [14] and 95% in data set [15]. In addition, the SI in data set [4] stood at 37; in data set [5], 33.

In the case of `O=C(/C=C/C1(O)C=CC(O)CC1=O)OC[C@H]1O[C@@H](Oc2ccc(O)cc2)[C@H](O)[C@@H](O)[C@@H]1O` (stereo not given in full) [ROBUSTASIDE E], the IC50 was 55.5 µM in data set [1]; 77.4 µM in [8]; 55.5 µM in data set [9]; 29.4 µM in data set [10]; 36.2 µM in data set [11]; 25.3 µM in data set [12]. The IC50 in data set [2] and in [3] was over 690 µM in each case. Moreover, the SI in data set [4] and in [5] was over 10 throughout.

As to `COc1ccc(O)c(/C=C\C(=O)OC[C@H]2O[C@@H](Oc3ccc(O)cc3)[C@H](OC(=O)/C=C\c3cc(OC)ccc3O)[C@@H](O)[C@@H]2O)c1` [ROBUSTASIDE F], in [1], the IC50 is 14.7 µM.

(Values after ChEMBL document CHEMBL1667740, “Phenolic glycosides with antimalarial activity from Grevillea "Poorinda Queen"” (J Nat Prod, 2011).)
